Results gathered from unrelated publications.
Target: Cyclin-dependent kinase 7 (CDK7, Homo sapiens, UniProt P50613)

With COc1cccc(CNC(=O)c2nc3scc(COCc4ccc(C(=O)O)cc4)c3c(=O)[nH]2)c1 the remaining binding was 80.5% (cell-free assay; competition with immobilised ligand; 1 µM).
Cc1cnc(Nc2ccc(C(=O)N3CCC(N4CCCC4)CC3)cc2)nc1-c1cc2ccccc2s1 has a remaining binding of 2.4% (binding; competition with immobilised ligand; 1 µM).
With N[C@@H]1CCN(c2nccc(-c3cnn4ncccc34)n2)C1 the remaining binding was 21% (binding; 1 µM).
O=C(c1ccc(Nc2nccc(-c3cc4ccccc4s3)n2)cc1)N1CCC(N2CCCC2)CC1 has a remaining binding of 12% (binding; competition with immobilised ligand; 1 µM).
CN(CCCC(F)(F)F)c1nccc(-c2cnn3ncccc23)n1 gave a remaining binding of 87% (binding; 1 µM).
COc1ncc2cc3ccccc3nc2c1C#N has a remaining binding of 100% (cell-free assay; competition with immobilised ligand; 5 µM).
CS(=O)(=O)NCC[C@H](NC(=O)c1cncc2c1cnn2-c1ccc(F)cc1)c1ccnc(S(C)(=O)=O)c1 gave a remaining binding of 100% (cell-free assay; competition with immobilised ligand; 1 µM).
The remaining binding of C[C@@H]1CN(c2ccc3ncc(-c4ccc5[nH]nc(C6CC6)c5c4)n3n2)C[C@H](C)O1 is reported as 88% (binding; competition with immobilised ligand; 50 nM).
Nc1ncc2c(n1)-c1c([nH]c3ccc(C#CC4CC4)cc13)CCCC2 has a remaining binding of 92% (binding; competition with immobilised ligand; 1 µM).
CC1CCCN1c1nccc(-c2cnn3ncccc23)n1 (centres unmarked) gave a remaining binding of 100% (binding; 1 µM).
With O=C(Nc1c[nH]nc1C(=O)NC1CCNCC1)c1cc(F)cc(F)c1 the remaining binding was 5.6% (binding; competition with immobilised ligand; 1 µM).
For FC(F)(F)Oc1cccc(-c2cnc3ccc(-c4ccncc4)nn23)c1, the remaining binding was 0.85% (cell-free assay; competition with immobilised ligand; 5 µM).
The remaining binding of O=C(NS(=O)(=O)c1ccc(NCC2CCOCC2)c([N+](=O)[O-])c1)c1ccc(N2CCN(Cc3ccc(C(F)(F)F)cc3-c3ccc(Cl)cc3)CC2)cc1Oc1cnc2[nH]ccc2c1 is reported as 96% (cell-free assay; competition with immobilised ligand; 1 µM).
CN(C)c1nccc(-c2cnn3ncccc23)n1 gave a remaining binding of 82% (binding; 1 µM).
With CNC(=O)[C@@H]1CC[C@@H](n2c(-c3ccc4cnccc4c3)nc3ccc(C(=O)NCc4cccc(C(N)=O)c4)cc32)C1 the remaining binding was 100% (binding; competition with immobilised ligand; 1 µM).
The remaining binding of O=C(Nc1cccnn1)N1CC(C/C=C/c2cncc(Oc3ccc(C(F)(F)F)cn3)n2)C1 is reported as 81% (cell-free assay; competition with immobilised ligand; 1 µM).
C[C@@H]1CCN(c2nccc(-c3cnn4ncccc34)n2)C1 has a remaining binding of 35% (binding; 1 µM).
The remaining binding of O=C(O)[C@@H]1[C@@H](Cn2nnc3ccccc3c2=O)CC[C@H]1C(=O)c1ccc(OCCC2CCOCC2)cc1 is reported as 86% (cell-free assay; competition with immobilised ligand; 1 µM).
For O=C(c1ccc(Nc2ncc(Cl)c(-c3ccc(Cl)s3)n2)cc1)N1CCC(N2CCCC2)CC1, the remaining binding was 0.55% (binding; competition with immobilised ligand; 1 µM).
The remaining binding of O=C(NCCCC1CCCCC1)c1ccc(CNC(=O)c2cnn(-c3ccccc3)c2C(F)(F)F)cc1 is reported as 100% (cell-free assay; competition with immobilised ligand; 0.1 µM).
For Cc1cnn2ncc(-c3ccnc(N(C)C)n3)c2c1, the remaining binding was 61% (binding; 1 µM).
O=S(=O)(NC1CCC(c2cc(F)ccc2F)(S(=O)(=O)c2ccc(Cl)cc2)CC1)C(F)(F)F (centres unmarked) gave a remaining binding of 100% (cell-free assay; competition with immobilised ligand; 1 µM).
The remaining binding of C=CC(=O)N1CCC(C(=O)NCC(=O)N2CCN(c3nc(-c4cnc(N)nc4C(F)F)nc(N4CCOCC4)n3)CC2)CC1 is reported as 94% (binding; competition with immobilised ligand; 1 µM).
